We go through 14 molecules from PubChem BioAssay.

Structures are written as SMILES. The source made the active and inactive calls.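 Rule for the calls, unless noted: active = viability at or below 10% of carrier control in both of two separate runs; inconclusive = viability at or below 10% in only one of the two runs; inactive = the rest.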

The nature of test [1]: Her2 expression decrease, cell viability multiplex – SKBR3 breast tumor cells, AlphaScreen, ATP viability, primary screen (AID 461;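 active = Her2 level under about 52% in both replicate screens, with viability over 70% of control, limit read from the data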;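 for Her2 level: lower value means less Her2 protein in the cells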;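 for viability: percent of carrier control wells set as 100% viability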). The conditions noted are these: SKBR3 Her2 protein level, 18-24 h, measured here: SKBR3 viability, ATP luminescence, at 10 µM.
Test [2] deals with Receptor tyrosine-protein kinase erbB-2 (Homo sapiens) (UniProt P04626). The description is as above. Particulars: 18-24 h, at 10 µM, stronger effect = lower value.
Test [3] can be described thus: reduced viability of SK-BR-3 breast cancer cells – cell-based, 24 h, human, pilot screen (AID 572).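 Note: compound exposure lasted between 18 and 24 h rather than exactly 24 h; 100% = carrier-treated control wells.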 The conditions noted are these: SK-BR-3 viability, CellTiter-Glo luminescence, at 10 µM, stronger effect = lower value.
Test [4] is described as follows: HUVEC growth inhibition – cell-based, human, primary screen (AID 575;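 active = viability at or below 30% in both replicate assays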;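 note: 100% = median of untreated cell wells with 0.1% DMSO on each plate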). The conditions noted are these: HUVEC proliferation, CellTiter-Glo luminescence, 72 h; at 10 µM; stronger effect = lower value. An outline of the steps:
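Test system: primary human umbilical vein endothelial cells; medium: endothelial basal medium with 2% FBS plus growth supplements; dosing: 10 µM compound only; times: 72 h treatment at 37 °C; signal: CTG luminescence; read-out: % viability relative to median vehicle-well signal on each plate; control set: vehicle and MePR control wells; plate: 384-well, collagen-coated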

Test [5] in a line: H69AR cell proliferation blockers – human, duplicate replicates, primary screen (AID 580;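 active = viability at or under a set limit in both replicates, limit being median viability minus 3 SD, cut at about 48% in these data, passing the limit was not always enough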;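 note: 100% = mean luminescence of untreated wells and 0% = no signal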). Particulars: H69AR lung tumor cells viability, ATP luminescence, 72 h; at 10 µM; stronger effect = lower value.
The nature of test [6]: MRP1 drug-resistance reversers in H69AR cells – cell-based, doxorubicin co-treatment, pilot screen (AID 601;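 active = viability loss from added drug above about 55%, and viability with drug at most 40%, in both replicates, limit read from the data, passing the limit was not always enough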). The conditions noted are these: CellTiter-Glo, 72 h, at 10 µM; for differential viability (reversal): stronger effect = higher value.
Test [7] is described as follows: yeast transport mutant growth inhibition pilot in 384-well plates, post-Golgi transport modulator project (AID 636; in the data active = inhibition above about 31%). Particulars: absorbance 615 nm, about 18 h, stronger effect = higher value.
Test [8] can be described thus: growth suppression of yeast trafficking mutant, preliminary HTS, modulators of trafficking downstream of Golgi apparatus project, 1536-format plate, OD 615 nm (AID 637; in the data active = inhibition above about 30%). Particulars: yeast transport mutant growth, absorbance 615 nm, 18 h; stronger effect = higher value.
The mark [9] stands for this setting: H69AR cells + 2 uM doxorubicin, measured here: viability with 2 uM doxorubicin, stronger effect = lower value.
The mark [10] stands for this setting: H69AR cells, compound alone cytotoxicity.

Chain of Receptor tyrosine-protein kinase erbB-2 (Homo sapiens) (P04626 whole entry, looked up): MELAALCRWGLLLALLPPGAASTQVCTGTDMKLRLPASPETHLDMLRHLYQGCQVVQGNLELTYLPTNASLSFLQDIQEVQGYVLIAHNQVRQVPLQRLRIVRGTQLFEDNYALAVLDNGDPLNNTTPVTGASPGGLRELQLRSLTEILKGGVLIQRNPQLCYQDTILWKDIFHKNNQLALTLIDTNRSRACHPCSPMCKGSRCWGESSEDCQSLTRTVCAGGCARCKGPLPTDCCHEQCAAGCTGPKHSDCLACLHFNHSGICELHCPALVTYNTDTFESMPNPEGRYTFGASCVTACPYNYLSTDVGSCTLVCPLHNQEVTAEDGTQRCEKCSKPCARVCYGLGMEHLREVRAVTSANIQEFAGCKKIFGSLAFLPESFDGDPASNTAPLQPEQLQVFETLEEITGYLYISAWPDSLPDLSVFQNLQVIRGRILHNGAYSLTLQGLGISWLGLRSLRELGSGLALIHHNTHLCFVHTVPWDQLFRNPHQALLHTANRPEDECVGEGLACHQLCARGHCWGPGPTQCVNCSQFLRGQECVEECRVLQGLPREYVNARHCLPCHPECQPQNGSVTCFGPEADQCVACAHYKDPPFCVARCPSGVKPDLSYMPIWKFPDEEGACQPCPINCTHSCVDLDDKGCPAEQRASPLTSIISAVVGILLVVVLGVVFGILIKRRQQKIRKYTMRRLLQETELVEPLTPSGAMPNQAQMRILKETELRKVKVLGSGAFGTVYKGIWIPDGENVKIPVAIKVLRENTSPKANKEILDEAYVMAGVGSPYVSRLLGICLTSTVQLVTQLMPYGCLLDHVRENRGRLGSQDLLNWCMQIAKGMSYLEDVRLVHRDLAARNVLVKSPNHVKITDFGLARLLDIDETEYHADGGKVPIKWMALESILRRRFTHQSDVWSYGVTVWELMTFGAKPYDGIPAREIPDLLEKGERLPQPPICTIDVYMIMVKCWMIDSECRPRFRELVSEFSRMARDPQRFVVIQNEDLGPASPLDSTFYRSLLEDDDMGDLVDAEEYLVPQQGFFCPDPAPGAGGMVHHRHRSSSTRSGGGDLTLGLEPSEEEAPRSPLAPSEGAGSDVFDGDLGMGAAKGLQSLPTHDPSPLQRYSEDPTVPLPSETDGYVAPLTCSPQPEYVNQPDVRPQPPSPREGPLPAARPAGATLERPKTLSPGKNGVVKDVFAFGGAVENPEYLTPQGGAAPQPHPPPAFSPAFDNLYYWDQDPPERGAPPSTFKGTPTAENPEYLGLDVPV

Turning to `Cc1ccc(-c2nnc(SC(C)C#N)n2N)cc1` (stereo not given), the viability in test [1] is 108%; in test [3], 108% (inactive); in test [4] it was 88.5% (inactive); in test [5], 92.3% (inactive); in test [6] (setting [9]), 83.1%; in test [6] (setting [10]), 92.3%. The Her2 level in test [2] is 83% (inactive). In addition, in test [6] (H69AR cells + 2 uM doxorubicin), the differential viability (reversal) is 9.2% (inactive). Besides, the figures for the inhibition in test [7] and in test [8] were -5.68% (inactive) and 4.44% (inactive), respectively.
Turning to `CCOC(=O)CSc1nn(C)c(=S)s1`, the viability in test [1] was 97.5%; in test [3], 97.5% (inactive); in test [4], 73.2% (inactive); in test [5], 102% (inactive); in test [6] (setting [9]), 94.9%; in test [6] (setting [10]), 102%. Further, in test [2], the Her2 level was 106% (inactive). Moreover, the differential viability (reversal) in test [6] (H69AR cells + 2 uM doxorubicin) was 7.25% (inactive). For the same molecule, the values for the inhibition in test [7] and in test [8] were -2.4% (inactive) and -1.5% (inactive), respectively.
Regarding `O=C(CSc1nnc(SCc2ccc(Cl)cc2)s1)N1CCN(C(=O)c2ccco2)CC1`, the viability in test [1] was 80.5%; in test [3], 80.5% (inactive); in test [4], 70.3% (inactive); in test [5] it was 100% (inactive); in test [6] (setting [9]) it was 89.2%; in test [6] (setting [10]), 100%. For the same molecule, the Her2 level in test [2] is 93% (inactive). Moreover, the differential viability (reversal) in test [6] (H69AR cells + 2 uM doxorubicin) was 10.9% (inactive). The values for the inhibition in test [7] and in test [8] were -8.36% (inactive) and -5.56% (inactive), respectively.
On to `O=C1c2ccccc2C(Nc2ccc3nc(-c4cccnc4)[nH]c3c2)N1Cc1ccco1` (stereo not given), for which the viability was 88.5% in test [1]; 88.5% (inactive) in test [3]; 87.5% (inactive) in test [4]; 91.2% (inactive) in test [5]; 81.1% in test [6] (setting [9]); 91.2% in test [6] (setting [10]). Also, in test [2], the Her2 level is 108% (inactive). The differential viability (reversal) in test [6] (H69AR cells + 2 uM doxorubicin) was 10.1% (inactive). In addition, the inhibition was 2.44% (inactive) in test [7] and -4.17% (inactive) in test [8].
Consider `O=C(COC(=O)c1ccco1)NCc1cccs1`, for which the viability in test [1] is 112%; in test [3], 112% (inactive); in test [4] it was 98.9% (inactive); in test [5] it was 106% (inactive); in test [6] (setting [9]), 95.3%; in test [6] (setting [10]) it was 106%. The Her2 level in test [2] was 97.5% (inactive). The differential viability (reversal) in test [6] (H69AR cells + 2 uM doxorubicin) was 10.7% (inactive). Moreover, the inhibition in test [7] is -7.76% (inactive); in test [8] it was 0% (inactive).
On to `O=C(c1cccs1)c1cn(CC(=O)N2CCc3ccccc3C2)c2ccccc12`, for which the viability in test [1] was 93%; in test [3] it was 93% (inactive); in test [4] it was 86.1% (inactive); in test [5], 86.9% (inactive); in test [6] (setting [9]), 79.5%; in test [6] (setting [10]), 86.9%. In test [2], the Her2 level is 108% (inactive). Moreover, the differential viability (reversal) in test [6] (H69AR cells + 2 uM doxorubicin) is 7.43% (inactive). Further, the inhibition in test [7] is -6.13% (inactive); in test [8], 1.45% (inactive).
For `CC(C)CCNC(=O)NC(=O)CSc1nnc(-c2ccccc2Br)o1`, the viability is 95% in test [1]; 95% (inactive) in test [3]; 85.8% (inactive) in test [4]; 104% (inactive) in test [5]; 101% in test [6] (setting [9]); 104% in test [6] (setting [10]). Also, in test [2], the Her2 level was 95.5% (inactive). Further, in test [6] (H69AR cells + 2 uM doxorubicin), the differential viability (reversal) was 2.91% (inactive). Besides, the inhibition in test [7] was -4.74% (inactive); in test [8], 0% (inactive).
As to `O=C(COc1ccc(S(=O)(=O)N2CCCC2)cc1Cl)NC1CC1`, the viability is 126% in test [1]; 126% (inactive) in test [3]; 112% (inactive) in test [4]; 101% (inactive) in test [5]; 93.2% in test [6] (setting [9]); 101% in test [6] (setting [10]). In test [2], the Her2 level is 108% (inactive). Further, the differential viability (reversal) in test [6] (H69AR cells + 2 uM doxorubicin) is 7.76% (inactive). Moreover, the inhibition in test [7] was -5.68% (inactive); in test [8] it was 3.67% (inactive).
For `CC(C)(C)c1cc(NS(=O)(=O)c2ccc3c(c2)OCCO3)on1`, the viability was 131% in test [1]; 131% (inactive) in test [3]; 98.1% (inactive) in test [4]; 89.6% (inactive) in test [5]; 93% in test [6] (setting [9]); 89.6% in test [6] (setting [10]). Moreover, in test [2], the Her2 level was 88% (inactive). The differential viability (reversal) in test [6] (H69AR cells + 2 uM doxorubicin) was -3.41% (inactive). For the same molecule, the inhibition in test [7] was -1.3% (inactive); in test [8], 5.24% (inactive).
In the case of `COc1ccc(CNS(=O)(=O)c2ccc3oc(C(=O)O)c(C)c3c2)cc1`, the viability in test [1] was 103%; in test [3] it was 103% (inactive); in test [4] it was 111% (inactive); in test [5], 92.2% (inactive); in test [6] (setting [9]), 91.6%; in test [6] (setting [10]), 92.2%. Besides, the Her2 level in test [2] was 93% (inactive). For the same molecule, the differential viability (reversal) in test [6] (H69AR cells + 2 uM doxorubicin) is 0.665% (inactive). Besides, the inhibition is -3.64% (inactive) in test [7] and -2.46% (inactive) in test [8].
On to `Fc1cccc2sc(Nc3nnc(-c4ccco4)o3)nc12`, for which the viability was 109% in test [1]; 109% (inactive) in test [3]; 57.3% (inactive) in test [4]; 41.2% (active) in test [5]; 62.6% in test [6] (setting [9]); 41.2% in test [6] (setting [10]). Also, the Her2 level in test [2] is 37% (active). Also, in test [6] (H69AR cells + 2 uM doxorubicin), the differential viability (reversal) is -21.4% (inactive). In addition, the inhibition is -0.4% (inactive) in test [7] and 0% (inactive) in test [8].
As to `Fc1cccc(-c2cc3nc4c(c(N5CCN(c6cnccn6)CC5)n3n2)CCCC4)c1`, the viability in test [1] was 104%; in test [3] it was 104% (inactive); in test [4], 86.9% (inactive); in test [5] it was 89.2% (inactive); in test [6] (setting [9]) it was 83.6%; in test [6] (setting [10]), 89.2%. Besides, in test [2], the Her2 level is 78% (inactive). Also, in test [6] (H69AR cells + 2 uM doxorubicin), the differential viability (reversal) is 5.59% (inactive). The inhibition in test [7] is -5.58% (inactive); in test [8], 0.16% (inactive).
Regarding `CC(=O)c1c(OCC(=O)O)ccc2c(C)cc(=O)oc12`, the viability in test [1] is 136%; in test [3], 136% (inactive); in test [4], 101% (inactive); in test [5], 91.8% (inactive); in test [6] (setting [9]) it was 88.7%; in test [6] (setting [10]), 91.8%. Moreover, the Her2 level in test [2] is 104% (inactive). Besides, in test [6] (H69AR cells + 2 uM doxorubicin), the differential viability (reversal) was 3.1% (inactive). In addition, the inhibition was -5.66% (inactive) in test [7] and 6.07% (inactive) in test [8].
With `COC(=O)Cn1c(C)nc2c(sc3nc(C)cc(C)c32)c1=O`, the viability was 110% in test [1]; 110% (inactive) in test [3]; 105% (inactive) in test [4]; 97.6% (inactive) in test [5]; 90.1% in test [6] (setting [9]); 97.6% in test [6] (setting [10]). The Her2 level in test [2] is 113% (inactive). In test [6] (H69AR cells + 2 uM doxorubicin), the differential viability (reversal) is 7.48% (inactive). Also, the inhibition in test [7] is -4.61% (inactive); in test [8], 2.79% (inactive).
